Source: PMC5843917 (Journal of the Renin-Angiotensin-Aldosterone System: JRAAS, 2017)

Tests used:
[1] = system: aldosterone and cortisol; details: cited from earlier work
[2] = system: blood pressure, ACTH-stimulated cortisol; details: primary hypertension, all doses tested; cited from earlier work
[3] = cited from earlier work
[4] = system: urine aldosterone; assay: 24-hour urine aldosterone excretion after multiple dosing; assay type: in vivo, human; details: spironolactone 25 mg/d
Outline: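 Once-daily oral dosing for 8 days in healthy adults (0.1–100 mg; solution in degassed Sprite; double-dummy with an MR antagonist capsule). Urine pooled over 24 h from pre-dose Day 3 to pre-dose Day 4, and from pre-dose Day 7 to pre-dose Day 8, and assayed for aldosterone. Data ln-transformed and fitted with a mixed model (fixed treatment and period, random subject). Ratios of LS geometric means with 90% CIs.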

[5] = system: plasma aldosterone; assay: Basal plasma aldosterone concentration; assay type: in vivo, human; details: multiple dose, model estimate (CV%)
[6] = system: plasma aldosterone, corticosterone, 11-deoxycorticosterone; assay: IV ACTH challenge Day 8: plasma aldosterone and precursors; assay type: in vivo, human
Outline: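 After 8 days of oral once-daily dosing in healthy adults, an IV ACTH challenge was given 1 h post-dose on Day 8. Plasma aldosterone, corticosterone and 11-deoxycorticosterone were drawn at −15 min (baseline) and at 30 and 60 min post-challenge. Read-out was change from pre-challenge, averaged over 30 and 60 min. Stimulated aldosterone was fitted with a hyperbolic Imax model against dose and plasma drug level.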

[7] = system: plasma cortisol and 11-deoxycortisol (CYP11B1); assay: IV ACTH challenge Day 8: plasma cortisol and 11-deoxycortisol; assay type: in vivo, human; details: spironolactone 25 mg/d
Outline: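 IV ACTH challenge 1 h after the Day 8 oral dose, following daily dosing at 0.1–100 mg in healthy adults (crossover with placebo and an MR antagonist). Plasma cortisol and 11-deoxycortisol were drawn at −15, 30 and 60 min. Read-out was mean change from pre-challenge, with cortisol expressed as the average post-challenge concentration over the 1-h period.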

[8] = system: serum K+; assay: Basal serum potassium after multiple dosing; assay type: in vivo, human; details: model estimate (CV%)
[9] = system: serum K+; assay: Oral K+ challenge Day 7: serum K+ and K+ renal clearance; assay type: in vivo, human
Outline: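 On Day 7 of once-daily oral dosing, healthy adults received an oral 40 mEq K+ load 3 h post-dose. Dietary K+ that day was cut by 40 mEq to hold daily intake at 125 mEq. Serum K+ was followed for 5 h post-challenge, and Cavg was taken over 5 h. Renal clearance = urinary excretion / serum AUC. Post-challenge K+ was fitted with a hyperbolic Emax model (additive above placebo).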

[10] = system: urinary K+ excretion; assay: 24-hour urinary K+ excretion Days 3 and 7; assay type: in vivo, human; details: spironolactone 25 mg/d
[11] = Safety and tolerability in healthy subjects; assay type: in vivo, human; details: multiple administration, ASEB
Outline: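 Two studies in healthy adults confined to the unit: a single ascending oral dose (0.1–300 mg) and once-daily dosing for 8 days (0.1–100 mg) with placebo and an MR antagonist in double-dummy crossover. Safety covered vital signs, ECG, and hepatic and renal laboratory tests. Blood pressure was taken repeatedly over Days 3 and 7. Average MAP = area under the MAP–time curve to 24 h divided by 24 h.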

N#Cc1ccc([C@H]2CCc3cncn32)c(F)c1 [LCI699]
plasma and 24-h urinary aldosterone ([1]; Na+-depleted healthy volunteers, dose-dependent): decreased both plasma and 24-h urinary aldosterone
ACTH-stimulated aldosterone elevation ([1]; all three doses (0.5, 1 and 3 mg)): inhibited ACTH-stimulated aldosterone elevation
ACTH-stimulated cortisol production ([1]; higher dose of 3 mg): significantly inhibited ACTH-stimulated cortisol production
ACTH-stimulated cortisol production [2]: significantly inhibited ACTH-stimulated cortisol production

C[C@]12CCC(=O)C=C1CC[C@@H]1[C@@H]2[C@@H](O)C[C@]2(C=O)[C@@H](C(=O)CO)CC[C@@H]12 [aldosterone]
disappearance half-life of radiolabeled aldosterone [3]: 35 min

CC(=O)S[C@@H]1CC2=CC(=O)CC[C@]2(C)[C@H]2CC[C@@]3(C)[C@@H](CC[C@@]34CCC(=O)O4)[C@H]12 [Spironolactone]
effect on urine aldosterone excretion [4]: elevated urine aldosterone excretion
Spironolactone (50 mg) effect on PAC [5]: 49 (19%) pg/ml
effect on PAC following the ACTH challenge ([6]; spironolactone 25 mg/d, Day 8): no effect on PAC
Spironolactone (50 mg) effect on PAC ([6]; stimulated, post-ACTH, model estimate (CV%)): 18 (89%) pg/ml
plasma cortisol after ACTH challenge compared to placebo [7]: No differences
Spironolactone (50 mg) effect on K+ [8]: 0.02 (232%) mM
average serum K+ over 5 h post oral K+ challenge (Cavg, mean±SD) ([9]; spironolactone 25 mg/d, Day 7): 4.5 ± 0.2 mmol/L
Spironolactone (50 mg) effect on K+ ([9]; stimulated, post-K+ challenge, model estimate (CV%)): 0.09 (68%) mM
24-hour urinary K+ excretion (mean±SD) ([10]; Day 3, placebo 99±19): 97 ± 20 mmol
24-hour urinary K+ excretion (mean±SD) ([10]; Day 7, placebo 110±23): 117 ± 17 mmol
effects on mean arterial pressure (MAP) [11]: no clear effects
